Screening data deposited in PubChem BioAssay by several laboratories.
Compounds with a hit are over-represented: about 6.4% of the library has one in this group of screens.
PLK1 inh: human PLK1 kinase inhibitors, primary screen, biochemical, TR-FRET; recombinant PLK1 kinase, TR-FRET peptide phosphorylation; inhibition, % at 10 µM; hit rate 0.53% among 97,000;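 active = inhibition of 50% or more in the single-concentration screen; inactive = inhibition below 50%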;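 also: 0% = DMSO max control and 100% = H-89 dihydrochloride min control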
EphB4 ephrin blk: EphB4-ephrin-B2 interaction antagonists, primary screen, biochemical, TNYL-RAW peptide probe, fluorescence polarization. Ephrin type-B receptor 4 (Homo sapiens), P54760. EphB4 LBD / TNYL-RAW-Alexa532 peptide. inhibition, % at 7 µM. hit rate 0.15% among 97,000;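 active = inhibition above the screen-wide mean inhibition plus 3 SD, cut at about 15% in these data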;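 also: 0% = DMSO wells and 100% = excess unlabeled TNYL-RAW peptide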
PLK1 PBD inh: Plk1 polo box domain binding inhibitors, primary screen, biochemical, fluorescence polarization; Serine/threonine-protein kinase PLK1 (Homo sapiens), P53350; inhibition, %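 (tested at about 20 µM)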; AID 693, 2007; Plk1 PBD phosphopeptide binding; hit rate 0.13% among 97,000; in the data active = inhibition above about 34%, passing the limit was not always enough
Rev-RRE block: HIV-1 Rev-RRE binding inhibitors, primary screen, biochemical, FRET, protein-RNA interaction; P05866; Rev peptide-RRE RNA binding; inhibition, % at 8 µM; hit rate 0.79% among 97,000; AID 704, 2007;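 active = inhibition above the screen-wide mean plus 3 SD, cut at about 35% in these data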;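 also: 0% = median DMSO wells and 100% = median Neomycin B control wells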
Target sequence (P05866 whole entry, looked up): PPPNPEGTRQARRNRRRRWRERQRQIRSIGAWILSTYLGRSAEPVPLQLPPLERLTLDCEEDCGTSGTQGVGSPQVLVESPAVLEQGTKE
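Assay system: Labelled RRE RNA duplex and labelled Rev peptide | Times: 5 min preincubation and 15 min binding, 25 °C | Detection: FRET, ex 480 nm, em 540 and 671 nm | Evaluation: % inhibition of FRET ratio versus controls | Benchmarks: DMSO wells as 0% and neomycin B wells as 100% inhibition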
PostGolgi ctrl: growth inhibition of yeast control strain, primary screen, counter-screen for post-Golgi transport modulator project | AID 738, 2007 | efflux-deficient yeast background strain, growth absorbance A615, 16 h | inhibition, % at 10 µM | hit rate 5% among 98,000
PostGolgi yeast: phenotypic screen on post-Golgi transport, primary screen | post-Golgi transport phenotypic cell assay | inhibition, % at 10 µM | hit rate 0.9% among 98,000;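 also: yeast cells grown in 1536-well plates; yeast grown about 18 h at 30C before absorbance read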
* hit, by the source's call; x = not tested or not shown; [ ] = dose if it differs, or a comment. Rule as the data show it, unless noted: active = inhibition above about 30%; inactive = the rest.

SMILES	PLK1 inh	EphB4 ephrin blk	PLK1 PBD inh	Rev-RRE block	PostGolgi ctrl	PostGolgi yeast
CCc1c(C(=O)N2CCN(c3ccccc3F)CC2)[nH]c(C)c1C(C)=O	-8	5	-14	5	11	2
COC(=O)c1cc2sc(Cl)cc2n1CC(=O)NCCC(C)C	-3	-1	-5	9	6	-3
O=C(Nc1cccn2ncnc12)c1ccc(Cl)cc1Cl	-1	-4	6	-1	5	-12
O=C(Nc1cnc2ccccc2c1)c1ccncc1	-11	1	0	7	15	-4
O=c1cc(NCc2ccco2)[nH]c(=O)n1-c1ccc(Br)cc1	-9	-2	-9	18	37*	5
Cc1ccc2cc(C(c3nnnn3CC3CCCO3)N3CCc4ccccc4C3)c(=O)[nH]c2c1 (centres undefined)	5	3	1	8	42*	-13
COC(=O)c1cn[nH]c1NC(=S)Nc1ccc(Cl)c(Cl)c1	3	5	-40	6	42*	-3
Cc1nc2nc3c(cn2n1)C(=O)CCC3	1	1	-6	11	8	-1
CCc1ccc(NC(=O)c2ccc3ncsc3c2)cc1	-9	6	8	2	71*	14
O=C(Nc1ccc(-c2nc3ccccc3o2)cc1)c1cccnc1	-3	6	-27	0	17	-8
c1ccc(Cn2nnnc2C(c2cccnc2)N2CCN(c3ccccc3)CC2)cc1 (centres undefined)	-3	-1	16	3	90*	92*
CCN(CC)C(=O)CSc1nc(-c2ccc(C)cc2)nc2c1COC(C)(C)C2	-8	3	10	8	36*	5
CCOc1cc(CNCCO)cc(Br)c1OCc1ccc(Cl)cc1Cl	-4	-7	-36	4	90*	27
O=C(NCc1ccc2c(c1)OCO2)C1CCCN1C(=O)Nc1ccccc1 (centres undefined)	-5	-6	0	11	-1	33*
O=C1C2C3CCC(C3NCc3ccccc3)C2C(=O)N1Cc1ccccc1 (centres undefined)	-13	7	-29	10	21	-8
Clc1c(CSc2nc3ccccc3o2)nc2sccn12	-6	7	-1	5	36*	-2
CC(=O)c1c(C)[nH]c(C(=O)COC(=O)CN(C)S(=O)(=O)c2ccc(Cl)cc2)c1C	-18	0	-15	15	1	-2
Cc1cccc(OCC(=O)O/N=C(\N)Cc2ccc(Cl)cc2)c1	-11	-7	23	14	-2	30*
O=C(Nc1ccccn1)c1ccc(NC(=O)c2ccco2)cc1	x	x	x	x	35*	4
COc1ccc(S(=O)(=O)Cc2ccc(C(=O)N3CCN(c4ccc(Cl)cc4)CC3)o2)cc1	-6	2	15	9	37*	-1
O=C(N/C=N/OCc1cccc(C(F)(F)F)c1)N1OC[C@@H]2COc3ccc4ccccc4c3[C@@H]21	-5	0	0	16	7	1
Cc1nn(C(C)C(=O)N2CCc3ccccc3C2)c(=O)c2cc3occc3n12 (centres undefined)	x	x	x	x	1	11
CCOC(=O)C1=C(C)NC(C)=C(C(=O)OCC)C1c1sccc1C	-14	-2	-6	2	38*	-7
CCOc1ccc(N2C(=O)CN=C2Nc2ccccc2Cl)cc1	-6	2	-13	0	22	-6
C=CCn1c(SCC(=O)N2CCc3ccccc3C2)nc2sc(C)cc2c1=O	-6	-1	13	2	50*	0
SMILES	PLK1 inh	EphB4 ephrin blk	PLK1 PBD inh	Rev-RRE block	PostGolgi ctrl	PostGolgi yeast
COc1cccc(NC(=O)C23CCC(C)(C(=O)O2)C3(C)C)c1 (centres undefined)	6	-3	-18	-2	-3	5
Oc1ccc(-c2[nH]ncc2-c2ccc(Cl)cc2)c(O)c1	-3	2	9	10	23	-4
CC1=NN(C(=O)c2ccc(Cn3nc(C)cc3C)o2)C(O)(C(F)(F)F)C1 (centres undefined)	-2	4	-4	2	-2	7
Cc1ccc(S(=O)(=O)N2CCCN(S(=O)(=O)C3CCS(=O)(=O)C3)CC2)cc1 (centres undefined)	-7	6	-19	-3	16	-12
Cc1cc([N+](=O)[O-])ccc1NC(=S)NC(=O)C(c1ccccc1)c1ccccc1	-13	-3	-27	1	46*	7
Nn1c(CN2CCCCC2)nc2ccccc2c1=O	-12	-10	22	11	31*	-2
CCOc1ccc(N2CC(C(=O)OC)CC2=O)cc1 (centres undefined)	-6	-7	29	0	-4	-4
Cc1ccc(-n2c(C)nc3c(cnn3-c3ccc(F)cc3)c2=O)cc1C	-2	-8	17	8	-4	6
Cc1ccc(C2N(c3ccc(Cl)c(Cl)c3)C(=O)C3CCCN32)o1 (centres undefined)	4	1	-23	4	1	40*
CCc1n[nH]c2c1/C(=N\O)CC(c1ccccc1)C2 (centres undefined)	-7	0	14	4	1	1
Clc1ccc(Sc2oc(/C=N/n3cnnc3)cc2Br)cc1	-4	-2	-11	4	47*	4
COC(=O)C1CSc2[nH]c(=O)sc2C1c1ccccc1 (centres undefined)	-17	7	-26	79*	9	-2
C=CCn1c(C)cc(C(=O)CSc2nnc(Cc3ccccc3)o2)c1C	-3	-2	19	3	96*	82*
S=C(c1ccc2c(c1)OCO2)N1CCCC1	-15	-1	-34	8	3	-15
Cc1ccccc1N(CC(=O)N/N=C/c1ccc(Cl)cc1)C(=O)c1ccccc1	-8	-1	-22	8	32*	8
COc1cccc(OCCCCCCN2CCOCC2)c1	-13	-4	-16	7	21	45*
CCOC(=O)NC(Nc1ccc(S(N)(=O)=O)cc1)(C(=O)OCC)C(F)(F)F (centres undefined)	-10	-1	30	1	0	32*
CCn1c(CNc2ccc(Cl)cc2)nnc1SCC(=O)NCc1ccccc1	-5	3	4	7	9	16
Cc1cc(=O)[nH]c(SCC(=O)c2ccc(C)c(C)c2)n1	-21	0	8	0	3	87*
CC1CC2=C(NC(=S)NC2c2ccc(F)cc2)/C(=C/c2ccc(F)cc2)C1 (centres undefined)	-1	5	-27	-6	39*	-2
Cc1ccccc1N1CCN(c2ncnc3scc(-c4cccs4)c23)CC1	27	0	-3	12	21	-8
Cc1ccc(C(=O)NC(=S)Nc2ccccc2C(F)(F)F)cc1	0	10	6	-2	4	2
COc1ccccc1N1CCN(C(c2ccc(Cl)cc2)c2nnnn2C(C)(C)C)CC1 (centres undefined)	-12	-8	-5	3	44*	4
